The results in this text go back to PMC7355085 (ACS chemical neuroscience, 2016).

The test system of series [1] is SH-SY5Y cells. Kind of series: Aβ42-induced tau phosphorylation in SH-SY5Y cells. In kind it is cell-based, human. In short, it runs like this:
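SH-SY5Y cells were seeded at 3 × 10^5 cells/mL in DMEM/F12 with 1% FBS. […] Lysates in pyrophosphate buffer pH 7.4, 10 μg/lane, 10% SDS-PAGE, PVDF; primary antibodies 2 h at room temperature; β-actin loading control.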

In series [2] the test system is SH-SY5Y cells. Kind of series: Morphological changes of SH-SY5Y cells. In kind it is cell-based, human. In short, it runs like this:
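SH-SY5Y cultures (37 °C, humidified, 5% CO2) were examined by microscopy after 72 h. Conditions were 0.2% DMSO vehicle control, 10 μM Aβ42 alone, or test compound pretreatment followed by 10 μM Aβ42. Read-out was differentiation state and neurite extension or retraction.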

The next series has as its system other 18 kinases. As to the kind of experiment: Kinase selectivity panel. The series is classed as biochemical. Particulars: 224 μM; p > 0.05.
Series [3] deals with T1, GSK3β (Homo sapiens, UniProt P49841). Kind of series: GSK3β enzyme kinetics. Particulars: noncompetitive inhibition with respect to ATP, GS2 constant at 17 μM, varying ATP. In kind it is biochemical. A digest of the protocol: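 Substrate GS2 held at 17 μM while ATP and test compound concentrations were varied. Vehicle was 5% DMSO. Quadruplicates from each of two independent experiments; means ± SEM.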

The next series deals with CK2 (Homo sapiens, UniProt P68400). As to the kind of experiment: Kinase selectivity panel. The series is classed as biochemical. Particulars: read-out: Inhibition against CK2.
A further series deals with AKT1 (Homo sapiens, UniProt P31749). Kind of series: Kinase selectivity panel. Particulars: read-out: Inhibition against AKT1. The series is classed as biochemical.
The target of the next series is PKC (Homo sapiens, UniProt P17252). As to the kind of experiment: Kinase selectivity panel. In kind it is biochemical. Conditions: read-out: Inhibition against PKC.
The subject of series [4] is SH-SY5Y cells. Kind of series: Neuroprotection against Aβ42-induced cytotoxicity, cell viability assay. In kind it is cell-based, human. Conditions: 1 112 μM; combinations with LiCl 10 mM or TDZD-8 10 μM; 10 μM Aβ42, 72 h.
The target in series [5] is T1, GSK3β. As to the kind of experiment: Promiscuous aggregation assay: GSK3β inhibition with Triton X-100. The series is classed as biochemical.
Series [6] has as its target T1, GSK3β. The series is classed as biochemical.
The next series addresses CDK5/p25 (Homo sapiens, UniProt Q00535). As to the kind of experiment: ADP-Glo kinase luminescent assay, CDK5/p25 inhibition. The series is classed as biochemical. Background: ADP-Glo first removes unused ATP, then detects ADP through luciferase.
Series [7] relates to SH-SY5Y cells. As to the kind of experiment: Cell viability / cytotoxicity assessment in SH-SY5Y cells. In kind it is cell-based, human.

Where two headings read alike, the source gives them in different places. A value given as a limit tells only on which side of the number the result lay.

T1 sequence (P49841 whole entry): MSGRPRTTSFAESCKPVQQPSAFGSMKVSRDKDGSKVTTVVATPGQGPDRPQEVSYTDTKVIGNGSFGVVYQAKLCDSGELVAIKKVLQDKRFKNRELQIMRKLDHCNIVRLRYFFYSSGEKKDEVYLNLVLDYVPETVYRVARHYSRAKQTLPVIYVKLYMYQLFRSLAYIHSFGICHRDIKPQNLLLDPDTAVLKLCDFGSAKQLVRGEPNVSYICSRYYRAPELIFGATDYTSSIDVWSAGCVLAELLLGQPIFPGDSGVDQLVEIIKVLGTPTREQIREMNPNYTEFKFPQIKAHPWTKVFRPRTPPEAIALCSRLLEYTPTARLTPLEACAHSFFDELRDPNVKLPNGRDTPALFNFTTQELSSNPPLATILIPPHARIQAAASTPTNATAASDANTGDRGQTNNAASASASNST
Chain of CDK5/p25 (Q00535 whole entry): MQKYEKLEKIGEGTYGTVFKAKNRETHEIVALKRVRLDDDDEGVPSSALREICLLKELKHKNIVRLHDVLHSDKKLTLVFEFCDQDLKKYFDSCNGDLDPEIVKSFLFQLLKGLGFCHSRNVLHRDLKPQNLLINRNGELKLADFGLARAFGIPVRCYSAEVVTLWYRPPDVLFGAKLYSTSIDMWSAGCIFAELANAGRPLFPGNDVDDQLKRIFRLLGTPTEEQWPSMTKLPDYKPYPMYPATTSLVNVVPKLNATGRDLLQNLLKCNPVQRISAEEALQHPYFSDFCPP
Chain of CDK5/p25 (Q15078 99-307 partner limits assumed): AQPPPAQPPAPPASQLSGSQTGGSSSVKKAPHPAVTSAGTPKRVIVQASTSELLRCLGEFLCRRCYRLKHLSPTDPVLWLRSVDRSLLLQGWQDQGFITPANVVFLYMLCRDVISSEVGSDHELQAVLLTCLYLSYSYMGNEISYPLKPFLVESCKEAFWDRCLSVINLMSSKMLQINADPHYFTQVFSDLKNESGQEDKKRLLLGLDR
Chain of CK2 (P68400 whole entry): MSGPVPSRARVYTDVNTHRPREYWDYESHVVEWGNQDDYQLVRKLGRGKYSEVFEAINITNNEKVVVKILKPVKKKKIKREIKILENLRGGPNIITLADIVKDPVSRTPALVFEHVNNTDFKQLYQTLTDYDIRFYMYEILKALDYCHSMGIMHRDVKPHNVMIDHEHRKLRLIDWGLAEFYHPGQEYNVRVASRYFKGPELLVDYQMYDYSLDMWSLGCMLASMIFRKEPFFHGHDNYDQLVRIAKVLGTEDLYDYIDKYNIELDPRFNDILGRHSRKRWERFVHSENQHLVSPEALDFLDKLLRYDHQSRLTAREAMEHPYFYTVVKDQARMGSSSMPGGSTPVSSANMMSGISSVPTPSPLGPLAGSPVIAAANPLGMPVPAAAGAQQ
Chain of AKT1 (P31749 whole entry): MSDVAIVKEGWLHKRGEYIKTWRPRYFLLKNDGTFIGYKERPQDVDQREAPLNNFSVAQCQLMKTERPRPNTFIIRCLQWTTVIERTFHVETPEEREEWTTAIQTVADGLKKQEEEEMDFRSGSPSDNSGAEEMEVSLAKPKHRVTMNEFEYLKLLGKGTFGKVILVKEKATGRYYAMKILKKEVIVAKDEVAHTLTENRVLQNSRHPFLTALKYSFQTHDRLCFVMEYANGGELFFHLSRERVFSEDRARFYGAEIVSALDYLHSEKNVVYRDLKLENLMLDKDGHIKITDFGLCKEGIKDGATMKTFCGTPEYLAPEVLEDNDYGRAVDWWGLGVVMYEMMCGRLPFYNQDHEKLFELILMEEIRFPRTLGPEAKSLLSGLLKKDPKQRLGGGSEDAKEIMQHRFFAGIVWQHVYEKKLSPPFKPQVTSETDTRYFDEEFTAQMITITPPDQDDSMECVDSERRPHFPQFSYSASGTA

In general, Ki refers to a dissociation constant, usually derived from enzyme kinetics or from competition with a known ligand. Read a low Ki as higher affinity. As a reminder, the inhibition is the share of the control response that was lost under treatment. On to `O=c1cc(-c2ccc(O)c(O)c2)oc2cc(O)c([C@@H]3O[C@H](CO)[C@@H](O)[C@H](O)[C@H]3O)c(O)c12` [Compound 1, isoorientin], for which the “Levels of GSK3β pS9 and total GSK3β” value with SH-SY5Y cells [1] (co-incubation of 1 with 10 μM Aβ42, 72 h, compared to untreated cells, p > 0.05) was “No significant change”. Moreover, the Cell morphology entry was “Partial differentiated cells with extended neurites” in the series with SH-SY5Y cells [2] (pretreatment of 28 μM 1 followed by 10 μM Aβ42, 72 h); “Protected differentiated cells with extended axons and dendrites” with SH-SY5Y cells [2] (pretreatment of 448 μM 1 followed by 10 μM Aβ42, 72 h). The “Inhibition of other 18 kinases of the panel” value with other 18 kinases was “did not significantly inhibit”. Also, on GSK3β [3], the affinity corresponds to a Ki of 210 ± 22 µM. For the same molecule, the inhibition at 224 µM on CK2, at AKT1 and on PKC was roughly 30% in each case. Besides, in the series with SH-SY5Y cells [4], the “Neuroprotection against cell viability loss, single concentration” value is recorded as “neuroprotection against cell viability loss”. Further, the IC50 was 192 µM at GSK3β [5] and greater than 15000 µM against CDK5/p25. In addition, the “Decrease of GSK3β kinase activity” value at GSK3β [6] (224 μM, compared to control (100% kinase activity), p < 0.0001) turned out to be 52.4%. The “Dose up to which no cytotoxicity to SH-SY5Y cells was noted” value in the series on SH-SY5Y cells [7] (72 h) was greater than 896 µM. Moreover, the “Effect on cell proliferation” value in the series on SH-SY5Y cells [7] (72 h, without Aβ42) was “slightly stimulated cell proliferation”.
Take `O=c1cc(-c2ccc(O)c(O)c2)oc2cc(O)cc(O)c12` [luteolin]: the IC50 against GSK3β [5] (IC50, GSK3β, with 0.01% Triton, with 0.01% Triton X-100) was found to be 32 µM; against GSK3β [5] (IC50, GSK3β, without Triton, before addition of Triton X-100), 2 µM.
In the case of 3’-methoxymaysin [Compound 2], the IC50 is 288 µM at GSK3β [6] (read-out: IC50, GSK3β inhibition, 25 μM ATP, 1 h, room temperature) and greater than 15000 µM on CDK5/p25 (read-out: IC50, CDK5/p25).
As to β-Amyloid fragment peptide 1–42 [Aβ42], in the series on SH-SY5Y cells [1] (10 μM Aβ42, 72 h), the “Increase of tau phosphorylation at pS199/pS202 relative to untreated cells” value is reported as “approximately 3.5 fold” and the “Increase of tau phosphorylation at pS396 relative to untreated cells” value is given as roughly 2.3 fold. In addition, the Cell morphology entry in the series with SH-SY5Y cells [2] (10 μM Aβ42 treatment, 72 h) is “Impaired and nondifferentiated cells with retracted neurites”. In the series on SH-SY5Y cells [7] (10 μM Aβ42), the “Inhibition of cell growth” value was “about 50%”.
